Experimental data reported in ChEMBL document CHEMBL4014298, “Discovery of a series of 8-(1-phenylpyrrolidin-2-yl)-6-carboxamide-2-morpholino-4H-chromen-4-one as PI3Kβ/δ inhibitors for the treatment of PTEN-deficient tumours” (Bioorg Med Chem Lett, 2017).

Legend:
[1] = target: MAP kinase-interacting serine/threonine-protein kinase 1 (Homo sapiens) (UniProt Q9BUB5); assay: Inhibition of human MNK1 (2 to 424 residues) at 1 uM after 5 mins in presence of [33P]ATP by filter binding assay relative to control
Sphingosine kinase 2 = Sphingosine kinase 2 (Homo sapiens, UniProt Q9NRA0); assay: Inhibition of human SPHK 2 (1 to 654 residues) by ADP Glo HTS assay
Method in brief: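 Lipid kinase selectivity assessed in a 15-kinase panel (Dundee University lipid kinase panel), IC50 determined.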

MAP kinase-interacting serine/threonine-protein kinase 1 (Homo sapiens), sequence (Q9BUB5 whole entry, looked up, the tested form may be a part): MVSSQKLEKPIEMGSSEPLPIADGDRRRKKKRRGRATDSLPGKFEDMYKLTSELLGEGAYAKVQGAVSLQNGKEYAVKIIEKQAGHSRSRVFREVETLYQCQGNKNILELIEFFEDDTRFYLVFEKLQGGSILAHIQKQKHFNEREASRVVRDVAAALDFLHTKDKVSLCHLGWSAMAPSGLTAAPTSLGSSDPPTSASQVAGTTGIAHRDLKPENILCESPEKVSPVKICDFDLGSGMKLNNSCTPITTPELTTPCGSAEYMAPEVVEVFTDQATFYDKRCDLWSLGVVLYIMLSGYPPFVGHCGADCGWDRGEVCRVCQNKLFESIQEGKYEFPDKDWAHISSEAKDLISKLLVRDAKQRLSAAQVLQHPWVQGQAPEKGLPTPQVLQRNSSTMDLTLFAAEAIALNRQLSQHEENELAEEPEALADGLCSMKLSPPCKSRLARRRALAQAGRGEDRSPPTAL
Sphingosine kinase 2, sequence (Q9NRA0 whole entry, the tested form may be a part): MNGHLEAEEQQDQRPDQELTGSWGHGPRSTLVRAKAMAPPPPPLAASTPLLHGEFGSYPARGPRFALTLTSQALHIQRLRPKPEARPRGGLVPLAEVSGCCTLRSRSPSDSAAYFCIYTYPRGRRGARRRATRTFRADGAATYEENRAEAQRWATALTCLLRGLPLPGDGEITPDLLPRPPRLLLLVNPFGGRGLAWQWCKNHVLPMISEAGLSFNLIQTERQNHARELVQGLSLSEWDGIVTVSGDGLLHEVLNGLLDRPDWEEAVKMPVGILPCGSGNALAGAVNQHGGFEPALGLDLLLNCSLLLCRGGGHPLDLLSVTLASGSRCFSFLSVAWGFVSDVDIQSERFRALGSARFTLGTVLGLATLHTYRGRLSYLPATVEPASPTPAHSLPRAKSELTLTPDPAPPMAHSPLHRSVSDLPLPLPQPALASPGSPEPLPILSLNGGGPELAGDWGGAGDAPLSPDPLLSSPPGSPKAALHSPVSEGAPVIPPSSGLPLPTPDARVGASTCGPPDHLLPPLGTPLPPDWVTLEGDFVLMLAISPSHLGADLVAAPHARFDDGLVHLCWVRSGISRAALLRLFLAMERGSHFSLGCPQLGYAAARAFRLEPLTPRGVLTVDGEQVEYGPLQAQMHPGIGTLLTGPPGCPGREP

inhibition [1]: 36%
IC50 (Sphingosine kinase 2): > 50 µM
SMILES: O=C(c1cc([C@H]2CCCN2c2cc(F)cc(F)c2)c2oc(N3CCOCC3)cc(=O)c2c1)N1CCOCC1
